Assay results reported in ChEMBL document CHEMBL4184148 (Bioorg Med Chem Lett, 2017).
pIC50: −log10 of the molar value.

Legend:
[1] = biological target: Serine/threonine-protein kinase TAO2 (Homo sapiens) (UniProt Q9UL54); test: Binding affinity to wild-type human partial length TAOK2 (M1 to A320 residues) expressed in HEK293 cells at 1 uM by Kinomescan method relative to control; type: cell-based
Aurora kinase B = Aurora kinase B (Homo sapiens, UniProt Q96GD4); test: Binding affinity to wild-type human partial length AURKB (D25 to A303 residues) expressed in HEK293 cells at 1 uM by Kinomescan method relative to control; type: cell-based
[2] = biological target: Phosphatidylinositol 5-phosphate 4-kinase type-2 gamma (Homo sapiens) (UniProt Q8TBX8); test: Binding affinity to wild-type human partial length PIP5K2C (M1 to A421 residues) expressed in HEK293 cells at 1 uM by Kinomescan method relative to control; type: cell-based
[3] = biological target: Epidermal growth factor receptor (Homo sapiens) (UniProt P00533); test: Binding affinity to wild-type human partial length EGFR (R669 to V1011 residues) expressed in Escherichia coli BL21 at 1 uM by Kinomescan method relative to control
[4] = biological target: BDNF/NT-3 growth factors receptor (Homo sapiens) (UniProt Q16620); test: Binding affinity to wild-type human partial length TRKB (Q547 to G838 residues) expressed in HEK293 cells at 1 uM by Kinomescan method relative to control; type: cell-based
[5] = biological target: Muscle, skeletal receptor tyrosine-protein kinase (Homo sapiens) (UniProt O15146); test: Binding affinity to wild-type human partial length MUSK (M553 to V869 residues) expressed in Escherichia coli BL21 at 1 uM by Kinomescan method relative to control
[6] = biological target: Mitogen-activated protein kinase 8 (Homo sapiens) (UniProt P45983); test: Binding affinity to wild-type human full length JNK1 (M1 to Q384 residues) expressed in HEK293 cells at 1 uM by Kinomescan method relative to control; type: cell-based
Summary of the method: (§1)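 Run as one kinome-wide competition binding panel with each compound at a single fixed concentration. Results were plotted as a kinome-wide selectivity map.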

[7] = biological target: Protein kinase C iota type (Homo sapiens) (UniProt P41743); test: Binding affinity to wild-type human partial length PRKCI (H215 to V587 residues) expressed in HEK293 cells at 1 uM by Kinomescan method relative to control; type: cell-based
[8] = biological target: Ephrin type-A receptor 4 (Homo sapiens) (UniProt P54764); test: Binding affinity to wild-type human partial length EPHA4 (T601 to R897 residues) expressed in Escherichia coli BL21 at 1 uM by Kinomescan method relative to control
[9] = biological target: 5'-AMP-activated protein kinase catalytic subunit alpha-1 (Homo sapiens) (UniProt Q13131); test: Binding affinity to wild-type human partial length AMPK alpha1 (M1 to E306 residues) expressed in Escherichia coli BL21 at 1 uM by Kinomescan method relative to control
Summary of the method: (§2)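 Kinome-wide competition binding panel run by an outside provider, with each compound tested at a single concentration. Activity is read against the kinase panel.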

[10] = biological target: Interferon-induced, double-stranded RNA-activated protein kinase (Homo sapiens) (UniProt P19525); test: Binding affinity to wild-type human partial length PRKR (F247 to C551 residues) expressed in Escherichia coli BL21 at 1 uM by Kinomescan method relative to control
[11] = tested on: Epidermal growth factor receptor (Homo sapiens), P00533 [L861Q]; test: Binding affinity to human partial length EGFR L861Q mutant (R669 to V1011 residues) expressed in Escherichia coli BL21 at 1 uM by Kinomescan method relative to control
[12] = tested on: Phosphatidylinositol 4,5-bisphosphate 3-kinase catalytic subunit alpha isoform (Homo sapiens), P42336 [E545A]; test: Binding affinity to human partial length PIK3CA E545A mutant (R108 to N1068 residues) expressed in HEK293 cells at 1 uM by Kinomescan method relative to control; type: cell-based
[13] = biological target: Interleukin-1 receptor-associated kinase 1 (Homo sapiens) (UniProt P51617); test: Binding affinity to wild-type human partial length IRAK1 (R194 to S712 residues) expressed in HEK293 cells at 1 uM by Kinomescan method relative to control; type: cell-based
[14] = tested on: Phosphatidylinositol 4,5-bisphosphate 3-kinase catalytic subunit alpha isoform (Homo sapiens), P42336 [E545K]; test: Binding affinity to human partial length PIK3CA E545K mutant (R108 to N1068 residues) expressed in HEK293 cells at 1 uM by Kinomescan method relative to control; type: cell-based
[15] = biological target: Calcium/calmodulin-dependent protein kinase kinase 1 (Homo sapiens) (UniProt Q8N5S9); test: Binding affinity to wild-type human partial length CAMKK1 (R65 to E414 residues) expressed in Escherichia coli BL21 at 1 uM by Kinomescan method relative to control
[16] = biological target: T1, Leucine-rich repeat serine/threonine-protein kinase 2 (Homo sapiens, UniProt Q5S007); test: Inhibition of recombinant GST-tagged human LRRK2 (970 to 2527 residues) catalytic domain expressed in baculovirus expression system by ADAPTA assay
[17] = biological target: Platelet-derived growth factor receptor beta (Homo sapiens) (UniProt P09619); test: Binding affinity to wild-type human partial length PDGFRB (V582 to Y1009 residues) expressed in Escherichia coli BL21 at 1 uM by Kinomescan method relative to control
[18] = biological target: T1, Leucine-rich repeat serine/threonine-protein kinase 2; test: Binding affinity to wild-type human partial length LRRK2 (H970 to E2527 residues) expressed in HEK293 cells at 1 uM by Kinomescan method relative to control; type: cell-based
[19] = biological target: Mitogen-activated protein kinase kinase kinase 5 (Homo sapiens) (UniProt Q99683); test: Binding affinity to wild-type human partial length ASK1 (E648 to S964 residues) expressed in Escherichia coli BL21 at 1 uM by Kinomescan method relative to control; summary of the method: as §2
[20] = biological target: Receptor tyrosine-protein kinase erbB-2 (Homo sapiens) (UniProt P04626); test: Binding affinity to wild-type human partial length ERBB2 (K646 to V1225 residues) expressed in HEK293 cells at 1 uM by Kinomescan method relative to control; type: cell-based
[21] = biological target: Testis-specific serine/threonine-protein kinase 3 (Homo sapiens) (UniProt Q96PN8); test: Binding affinity to wild-type human full length TSSK3 (M1 to T268 residues) expressed in HEK293 cells at 1 uM by Kinomescan method relative to control; type: cell-based; summary of the method: as §2
[22] = tested on: Epidermal growth factor receptor (Homo sapiens), P00533 [L858R]; test: Binding affinity to human partial length EGFR L858R mutant (R669 to V1011 residues) expressed in Escherichia coli BL21 at 1 uM by Kinomescan method relative to control
[23] = biological target: Eukaryotic translation initiation factor 2-alpha kinase 1 (Homo sapiens) (UniProt Q9BQI3); test: Binding affinity to wild-type human partial length EIF2AK1 (Q147 to E603 residues) expressed in HEK293 cells at 1 uM by Kinomescan method relative to control; type: cell-based
[24] = biological target: Casein kinase II subunit alpha (Homo sapiens) (UniProt P68400); test: Binding affinity to wild-type human full length CSNK2A1 (M1 to Q391 residues) expressed in HEK293 cells at 1 uM by Kinomescan method relative to control; type: cell-based; summary of the method: as §1

T1 sequence (Q5S007 whole entry, the tested form may be a part): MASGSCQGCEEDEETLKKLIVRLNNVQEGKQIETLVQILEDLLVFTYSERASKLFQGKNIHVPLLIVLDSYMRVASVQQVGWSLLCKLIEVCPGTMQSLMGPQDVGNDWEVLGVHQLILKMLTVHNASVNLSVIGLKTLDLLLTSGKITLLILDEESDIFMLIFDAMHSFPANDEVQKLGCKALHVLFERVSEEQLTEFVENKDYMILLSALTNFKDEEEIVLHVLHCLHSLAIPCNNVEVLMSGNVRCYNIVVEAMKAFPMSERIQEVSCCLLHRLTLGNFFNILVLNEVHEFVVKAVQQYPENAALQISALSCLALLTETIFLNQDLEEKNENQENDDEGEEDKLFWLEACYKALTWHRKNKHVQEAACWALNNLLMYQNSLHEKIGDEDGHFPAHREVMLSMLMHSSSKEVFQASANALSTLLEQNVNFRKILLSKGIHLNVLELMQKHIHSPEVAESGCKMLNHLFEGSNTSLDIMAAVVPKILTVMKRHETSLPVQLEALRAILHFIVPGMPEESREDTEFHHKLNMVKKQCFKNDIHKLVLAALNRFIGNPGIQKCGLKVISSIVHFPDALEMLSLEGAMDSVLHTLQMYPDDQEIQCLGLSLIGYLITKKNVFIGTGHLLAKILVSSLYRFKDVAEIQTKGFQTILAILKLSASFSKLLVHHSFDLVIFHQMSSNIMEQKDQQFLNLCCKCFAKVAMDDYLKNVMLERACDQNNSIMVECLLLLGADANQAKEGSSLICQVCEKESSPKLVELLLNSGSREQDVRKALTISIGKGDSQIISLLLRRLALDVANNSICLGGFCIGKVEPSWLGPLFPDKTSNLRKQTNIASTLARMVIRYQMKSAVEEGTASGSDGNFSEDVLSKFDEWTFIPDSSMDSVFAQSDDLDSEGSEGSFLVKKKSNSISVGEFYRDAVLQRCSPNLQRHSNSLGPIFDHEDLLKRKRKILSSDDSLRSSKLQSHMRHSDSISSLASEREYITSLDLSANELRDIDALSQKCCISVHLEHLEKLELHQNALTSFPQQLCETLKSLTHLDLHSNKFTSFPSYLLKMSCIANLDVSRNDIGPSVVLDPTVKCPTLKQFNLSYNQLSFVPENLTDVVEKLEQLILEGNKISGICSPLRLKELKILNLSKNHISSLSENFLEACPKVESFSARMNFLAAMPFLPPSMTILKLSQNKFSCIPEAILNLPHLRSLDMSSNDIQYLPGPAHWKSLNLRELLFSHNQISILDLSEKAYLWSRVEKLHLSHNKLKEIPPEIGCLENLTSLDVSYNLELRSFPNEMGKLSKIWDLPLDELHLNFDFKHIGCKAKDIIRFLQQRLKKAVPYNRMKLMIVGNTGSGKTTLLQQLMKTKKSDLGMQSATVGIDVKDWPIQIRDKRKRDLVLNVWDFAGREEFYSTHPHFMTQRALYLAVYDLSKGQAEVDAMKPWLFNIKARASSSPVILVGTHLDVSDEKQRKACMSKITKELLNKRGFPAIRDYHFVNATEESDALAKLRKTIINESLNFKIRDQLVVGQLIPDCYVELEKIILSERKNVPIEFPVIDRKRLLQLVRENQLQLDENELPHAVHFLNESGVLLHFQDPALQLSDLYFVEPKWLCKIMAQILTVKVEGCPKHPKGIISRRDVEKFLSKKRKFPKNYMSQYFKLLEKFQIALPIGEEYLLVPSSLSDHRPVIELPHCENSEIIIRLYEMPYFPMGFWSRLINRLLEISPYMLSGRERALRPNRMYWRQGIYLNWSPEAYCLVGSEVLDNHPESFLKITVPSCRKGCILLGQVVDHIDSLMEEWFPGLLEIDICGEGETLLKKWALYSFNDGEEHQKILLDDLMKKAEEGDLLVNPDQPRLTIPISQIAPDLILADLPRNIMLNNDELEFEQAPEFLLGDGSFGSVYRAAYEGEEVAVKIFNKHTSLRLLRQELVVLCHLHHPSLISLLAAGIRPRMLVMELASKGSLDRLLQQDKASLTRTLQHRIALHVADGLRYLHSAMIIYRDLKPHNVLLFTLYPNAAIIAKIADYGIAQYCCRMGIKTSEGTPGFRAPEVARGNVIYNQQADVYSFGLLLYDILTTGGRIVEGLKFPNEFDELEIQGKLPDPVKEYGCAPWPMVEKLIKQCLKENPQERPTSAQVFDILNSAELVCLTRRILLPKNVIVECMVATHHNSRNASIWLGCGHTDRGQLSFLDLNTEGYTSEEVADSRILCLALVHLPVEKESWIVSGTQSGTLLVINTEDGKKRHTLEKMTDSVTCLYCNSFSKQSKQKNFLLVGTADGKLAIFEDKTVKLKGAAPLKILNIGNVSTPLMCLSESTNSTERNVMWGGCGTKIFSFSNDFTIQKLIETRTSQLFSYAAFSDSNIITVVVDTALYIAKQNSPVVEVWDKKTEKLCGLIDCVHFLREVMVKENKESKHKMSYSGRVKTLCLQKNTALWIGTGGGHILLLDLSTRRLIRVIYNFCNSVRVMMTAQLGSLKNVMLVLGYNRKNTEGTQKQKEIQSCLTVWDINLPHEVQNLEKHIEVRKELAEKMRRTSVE
Sequence of Testis-specific serine/threonine-protein kinase 3 (Homo sapiens) (Q96PN8 whole entry, the tested form may be a part): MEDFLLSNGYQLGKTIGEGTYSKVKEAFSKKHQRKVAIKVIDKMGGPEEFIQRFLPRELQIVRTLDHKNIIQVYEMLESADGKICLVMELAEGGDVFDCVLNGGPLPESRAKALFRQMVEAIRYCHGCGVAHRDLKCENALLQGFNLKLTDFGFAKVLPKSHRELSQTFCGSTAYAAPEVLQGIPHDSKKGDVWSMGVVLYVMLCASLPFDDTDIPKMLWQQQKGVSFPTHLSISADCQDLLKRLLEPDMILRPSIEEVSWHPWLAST
Sequence of Muscle, skeletal receptor tyrosine-protein kinase (Homo sapiens) (O15146 whole entry, the tested form may be a part): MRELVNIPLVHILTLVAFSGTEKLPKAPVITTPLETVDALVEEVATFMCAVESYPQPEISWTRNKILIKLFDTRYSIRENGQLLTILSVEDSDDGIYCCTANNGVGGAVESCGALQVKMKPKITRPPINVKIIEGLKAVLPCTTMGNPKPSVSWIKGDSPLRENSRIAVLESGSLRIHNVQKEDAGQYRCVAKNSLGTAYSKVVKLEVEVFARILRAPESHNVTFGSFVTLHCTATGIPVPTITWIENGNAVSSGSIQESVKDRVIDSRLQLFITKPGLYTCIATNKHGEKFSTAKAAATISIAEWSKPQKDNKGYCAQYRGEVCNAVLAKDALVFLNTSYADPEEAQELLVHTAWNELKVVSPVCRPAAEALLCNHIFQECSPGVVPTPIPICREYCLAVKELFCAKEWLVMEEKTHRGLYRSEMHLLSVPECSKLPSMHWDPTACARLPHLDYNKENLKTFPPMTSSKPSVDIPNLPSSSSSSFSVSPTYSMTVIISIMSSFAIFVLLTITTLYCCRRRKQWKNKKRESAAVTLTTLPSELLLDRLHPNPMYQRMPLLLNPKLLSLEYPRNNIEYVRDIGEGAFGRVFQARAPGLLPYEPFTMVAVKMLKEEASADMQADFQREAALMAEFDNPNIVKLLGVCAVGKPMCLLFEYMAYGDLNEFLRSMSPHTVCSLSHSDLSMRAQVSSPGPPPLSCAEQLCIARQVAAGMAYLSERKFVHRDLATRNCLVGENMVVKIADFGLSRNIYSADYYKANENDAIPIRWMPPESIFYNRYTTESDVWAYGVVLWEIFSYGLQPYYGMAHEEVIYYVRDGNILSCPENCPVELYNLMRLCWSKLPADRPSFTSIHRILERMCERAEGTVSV
Sequence of Aurora kinase B (Q96GD4 whole entry, the tested form may be a part): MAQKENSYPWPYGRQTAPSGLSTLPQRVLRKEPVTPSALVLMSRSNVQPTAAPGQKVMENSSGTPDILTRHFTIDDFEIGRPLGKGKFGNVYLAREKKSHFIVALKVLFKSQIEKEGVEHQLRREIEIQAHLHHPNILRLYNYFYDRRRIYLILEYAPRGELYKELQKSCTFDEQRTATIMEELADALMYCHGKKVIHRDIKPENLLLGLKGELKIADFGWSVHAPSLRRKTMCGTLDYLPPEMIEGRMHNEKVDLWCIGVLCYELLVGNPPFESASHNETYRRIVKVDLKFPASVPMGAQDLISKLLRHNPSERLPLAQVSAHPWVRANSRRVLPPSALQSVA
Sequence of Ephrin type-A receptor 4 (Homo sapiens) (P54764 whole entry, the tested form may be a part): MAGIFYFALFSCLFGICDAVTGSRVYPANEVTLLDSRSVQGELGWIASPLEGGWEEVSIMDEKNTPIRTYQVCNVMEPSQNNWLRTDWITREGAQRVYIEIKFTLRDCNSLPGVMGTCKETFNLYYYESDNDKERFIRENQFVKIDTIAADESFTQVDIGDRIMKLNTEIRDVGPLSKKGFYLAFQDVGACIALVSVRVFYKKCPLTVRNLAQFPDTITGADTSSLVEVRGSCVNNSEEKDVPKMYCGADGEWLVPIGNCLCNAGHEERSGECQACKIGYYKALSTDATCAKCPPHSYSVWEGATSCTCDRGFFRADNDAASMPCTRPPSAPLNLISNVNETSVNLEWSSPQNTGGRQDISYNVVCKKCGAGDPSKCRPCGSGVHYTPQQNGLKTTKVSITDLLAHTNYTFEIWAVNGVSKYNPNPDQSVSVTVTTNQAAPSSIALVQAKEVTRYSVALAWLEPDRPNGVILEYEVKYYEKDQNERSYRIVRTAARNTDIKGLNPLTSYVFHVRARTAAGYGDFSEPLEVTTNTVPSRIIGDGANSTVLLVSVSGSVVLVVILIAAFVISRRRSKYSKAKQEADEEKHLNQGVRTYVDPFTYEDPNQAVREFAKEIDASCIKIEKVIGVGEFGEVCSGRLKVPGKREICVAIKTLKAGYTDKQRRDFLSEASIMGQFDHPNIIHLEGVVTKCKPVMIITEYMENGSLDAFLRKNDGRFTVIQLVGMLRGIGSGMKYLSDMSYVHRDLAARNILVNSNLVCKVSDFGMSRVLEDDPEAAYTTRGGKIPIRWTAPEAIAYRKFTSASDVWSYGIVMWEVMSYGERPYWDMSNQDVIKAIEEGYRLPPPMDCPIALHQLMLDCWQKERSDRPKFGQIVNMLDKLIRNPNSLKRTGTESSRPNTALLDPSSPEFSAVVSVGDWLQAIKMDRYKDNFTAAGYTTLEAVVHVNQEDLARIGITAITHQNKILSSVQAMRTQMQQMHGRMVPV

| Compound | Activity [1] [%] | Activity (Aurora kinase B) [%] | Activity [2] [%] | Activity [3] [%] | Activity [4] [%] | Activity [5] [%] | Activity [6] [%] | Activity [7] [%] | Activity [8] [%] | Activity [9] [%] | Activity [10] [%] | Activity [11] [%] | Activity [12] [%] | Activity [13] [%] | Activity [14] [%] | Activity [15] [%] | pIC50 [16] | Activity [17] [%] | Activity [18] [%] | Activity [19] [%] | further results |
| --- | --- | --- | --- | --- | --- | --- | --- | --- | --- | --- | --- | --- | --- | --- | --- | --- | --- | --- | --- | --- | --- |
| CCC(=O)Nc1ccc(C(=O)Nc2ccc(Nc3ncc4c(n3)N(C)c3ccc(C)cc3C(=O)N4C)cc2)cc1 | 100 | 1.9 | 100 | 69 | 84 | 95 | 75 | 66 | 97 | 64 | 100 | 97 | 93 | 90 | 76 | 100 | 6.15 | 84 | 72 | 99 | Activity [20]: 100%; Activity [21]: 59%; Activity [22]: 65%; Activity [23]: 93%; Activity [24]: 47% |
| C=CC(=O)Nc1ccc(C(=O)Nc2ccc(Nc3ncc4c(n3)N(C)c3ccc(C)cc3C(=O)N4C)cc2)cc1 | 83 | 1.8 | 56 | 83 | 100 | 96 | 85 | 87 | 93 | 70 | 90 | 79 | 78 | 95 | 72 | 100 | 6.12 | 94 | 85 | 100 | Activity [20]: 93%; Activity [21]: 100%; Activity [22]: 86%; Activity [23]: 100%; Activity [24]: 95% |
